OX1R antag-1 – OX1R (HCRTR1) antagonists, primary screen, fluorescence, CHO/OX1R cells, Fluo-8 calcium, orexin A; Fluo-8 calcium fluorescence; AID 434989, 2010; 0.43% of 330,000 active; inhibition, % at 5 µM; Orexin/Hypocretin receptor type 1 (Homo sapiens), O43613;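 active = inhibition above its plate's threshold, mean inhibition of all tested compounds on the plate plus 3 SD, cut at about 37% in these data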;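 note: 0% = orexin A challenge wells and 100% = SB-334867-A antagonist wells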
GPR7 antagonist – GPR7 receptor antagonists, primary screen, cell-based, fluorescence, single concentration; GPR7-expressing cells, fluorescence antagonist assay; inhibition, % at 4.4 µM; 1.1% of 290,000 active; in the data active = inhibition above about 16%, passing the limit was not always enough;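 note: cells stimulated with the agonist NPW; 0% = agonist with vehicle and 100% = vehicle without agonist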
Target sequence (P48145 whole entry, looked up): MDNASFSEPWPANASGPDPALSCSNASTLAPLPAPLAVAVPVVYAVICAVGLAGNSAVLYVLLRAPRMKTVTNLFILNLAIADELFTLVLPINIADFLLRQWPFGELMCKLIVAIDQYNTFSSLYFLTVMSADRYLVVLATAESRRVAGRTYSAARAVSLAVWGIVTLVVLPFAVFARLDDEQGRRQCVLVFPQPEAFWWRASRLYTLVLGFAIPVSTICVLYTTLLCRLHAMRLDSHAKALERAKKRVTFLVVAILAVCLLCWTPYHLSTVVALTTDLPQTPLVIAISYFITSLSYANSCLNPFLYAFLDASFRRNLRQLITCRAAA
OX1R antag-2 – antagonists of human orexin 1 receptor (OX1R). OX1R-expressing cells, FRET antagonist read-out. inhibition, % at 6.6 µM. 1.8% of 330,000 active. AID 485270, 2010; in the data active = inhibition mostly above about 38%, no sharp cut-off; inactive = mostly below about 40%;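 note: 0% = agonist challenge alone and 100% = reference antagonist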
GalR3 antagonist – GalR3 antagonists in HEK293 cells, primary screen, cell-based, fluorescence readout; Galanin receptor type 3 (Homo sapiens), O60755; HEK293 GalR3-CNG cAMP membrane potential fluorescence; galR3 body fused to GalR1 C-terminus; inhibition, % at 3 µM; 0.44% of 360,000 active; AID 651719, 2012;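 active = inhibition above the screen-wide average plus 3 SD, cut at about 13% in these data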;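 note: forskolin and galanin both at EC90 stimulate the cells; cAMP rise reported by CNG channel membrane potential dye signal; 0% = forskolin plus galanin with DMSO and 100% = forskolin alone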
Target sequence (O60755 1-299 limits assumed): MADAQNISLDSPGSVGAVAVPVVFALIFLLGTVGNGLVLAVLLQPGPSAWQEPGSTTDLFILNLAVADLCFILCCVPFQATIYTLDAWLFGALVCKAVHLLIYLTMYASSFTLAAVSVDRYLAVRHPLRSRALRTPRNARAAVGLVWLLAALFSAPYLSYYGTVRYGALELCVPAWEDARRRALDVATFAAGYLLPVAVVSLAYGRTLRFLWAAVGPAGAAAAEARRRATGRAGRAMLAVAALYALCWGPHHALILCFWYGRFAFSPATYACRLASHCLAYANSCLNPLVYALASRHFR
CHO parental Ca – ATP-evoked calcium signal inhibitors, parental CHO, primary screen, counter-screen for OX1R antagonist project, cell-based, fluorescence, Fluo-8 calcium dye; inhibition, % at 5.6 µM; 0.63% of 330,000 active; parental CHO-K1, ATP-induced calcium, Fluo-8 fluorescence;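 active = inhibition above that plate's mean sample inhibition plus 3 SD, cut at about 26% in these data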;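 note: 0% = ATP-challenged DMSO wells and 100% = DMSO wells without ATP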
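Assay system – parental CHO cells · Reagent – ATP stimulus · Detection – intracellular calcium via Fluo-8 no-wash fluorescent dye · Evaluation – percent inhibition of ATP-evoked calcium rise, normalized to controls · Controls – ATP wells versus no-ATP DMSO wells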
OX1R Fluo8 conf – OX1R (HCRTR1) antagonists, confirmation, fluorescence, CHO/OX1R cells, Fluo-8 calcium, orexin A; shares compounds with OX1R antag-1; orexin A calcium Fluo-8 fluorescence; inhibition, % at 5 µM; 38% of 1,100 active; AID 492963, 2010; in the data active = inhibition above about 29%;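 note: 0% = agonist challenge alone and 100% = reference antagonist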
CHO Ca triplic – ATP-evoked calcium inhibition in parental CHO, counter-screen for OX1R antagonist project, cell-based, fluorescence, CHO-K1, triplicate; AID 492965, 2010; shares compounds with OX1R antag-1; ATP-induced calcium, Fluo-8 fluorescence; 9.3% of 1,100 active; inhibition, % at 5.6 µM;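 active = inhibition above a per-plate limit, the mean inhibition of that plate's test compounds plus 3 SD, cut at about 25% in these data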;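 note: 0% = ATP challenge with DMSO and 100% = DMSO without ATP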
OX1R HTRF conf – OX1R (HCRTR1) antagonists, confirmation, cell-based, HTRF. shares compounds with OX1R antag-2. OX1R-expressing cells, HTRF antagonist assay. inhibition, % at 6.6 µM. 49% of 1,800 active; in the data active = inhibition above about 55%;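 note: CHO cells expressing OX1R stimulated with orexin A at about EC80; 0% = agonist challenge alone and 100% = reference antagonist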
CHO-K1 HTRF cnt – signal inhibition in parental CHO-K1 cells, counter-screen for OX1R antagonist project, cell-based, HTRF | HTRF counterscreen | 48% of 1,800 active | inhibition, % at 6.6 µM | shares compounds with OX1R antag-2; in the data active = inhibition above about 17%;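 note: 0% = agonist challenge with vehicle and 100% = vehicle alone without agonist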
An asterisk follows results filed as active; x = not tested or not shown. Shown are actives, neighbours in structure and some others; about 3.1% of the full set was active somewhere.

SMILES	OX1R antag-1	GPR7 antagonist	OX1R antag-2	GalR3 antagonist	CHO parental Ca	OX1R Fluo8 conf	CHO Ca triplic	OX1R HTRF conf	CHO-K1 HTRF cnt
Cc1ccc(S(=O)(=O)N2[C@@H](CO)CO[C@H]2CC(=O)c2cccs2)cc1	x	x	x	-6	x	x	x	x	x
CCCNC(=O)C1(C)CCCN(Cc2ccc(C(F)(F)F)cc2)C1 (stereo not drawn)	x	x	x	-3	x	x	x	x	x
CC(C)C[C@H](NC(=O)C1CC1)C(=O)N1CCC[C@H]1C(=O)NCc1ccccc1	x	x	x	0	x	x	x	x	x
CC1(C(=O)OCC(=O)Nc2nc(-c3ccc(F)c(F)c3)cs2)CC1(Cl)Cl (stereo not drawn)	28	7	32	-3	18	14	-2	x	x
CCOC(=O)c1[nH]c2ccccc2c1NC(=O)c1ccc(Br)o1	101*	1	99*	-9	-13	34*	-3	90*	9
O=S(=O)(CCOc1ccccc1)c1nc2ccccc2[nH]1	33	11	86*	0	-17	15	-2	54	-1
O=C(Nc1ccccc1Cl)C1CCCN(S(=O)(=O)c2cccc3cccnc23)C1 (stereo not drawn)	-26	-9	42	-7	-25	x	x	x	x
c1ccc2nc(-c3nc4ccccc4o3)ccc2c1	24	-3	97*	3	-21	46*	-8	98*	5
COCC(=O)Oc1cc(-c2ccc(C)cc2C)c(OC(=O)COC)c(-c2ccc(C)cc2C)c1	x	x	x	-6	x	x	x	x	x
CCC(=O)Nc1cc(NC(=O)CSc2ncc(-c3ccc(F)cc3)n2Cc2ccco2)ccc1C	50*	-11	84*	-2	-19	36*	-20	63*	-5
COc1ccc(C)cc1NC(=O)C1CCCN(S(=O)(=O)c2cccc3cccnc23)C1 (stereo not drawn)	32	-9	79*	x	-10	25	-12	80*	3
Cc1ccc(C(=O)N2c3ccccc3Sc3ccccc32)cc1	x	x	x	-4	x	x	x	x	x
O=C(N/N=C/c1ccc([N+](=O)[O-])cc1)c1cccc2cc[nH]c12	-17	12	9	-5	-3	x	x	x	x
Cc1ccc(Cn2nc(C)cc2C(=O)Nc2ccc(Cl)cc2)cc1	44	-4	56*	-2	-19	28	-14	62*	11
O=C(Nc1ccc(F)cc1)C1CCCN1S(=O)(=O)c1ccc(Br)cc1 (stereo not drawn)	32	-14	81*	-6	-19	38*	-10	89*	-4
CCn1c(SCC(=O)Nc2nc(-c3ccccc3)cs2)nnc1-c1ccccc1O	79*	0	86*	-7	0	-8	-20	86*	-11
Cc1[nH]c2ccccc2c1CC(=O)Nc1ccc(Nc2cccnc2)c(-c2ccc(OC(F)(F)F)cc2)c1	x	x	x	-6	x	x	x	x	x
Cc1cc(C(=O)COC(=O)c2ccc(O)cc2O)c(C)n1-c1ccccc1	33	x	2	-7	8	5	8	x	x
CSc1cccc(NC(=O)C2CCCN(S(=O)(=O)c3cccs3)C2)c1 (stereo not drawn)	42*	-2	61*	-3	-8	50*	4	78*	-2
O=S(=O)(c1ccc(NC(=S)N/N=C/c2ccc(O)c(O)c2)cc1)N1CCOCC1	-20	2	2	-4	4	x	x	x	x
C[C@@H]1CN([C@H](C)CO)C(=O)CCCn2nncc2CO[C@@H]1CN(C)C(=O)Nc1ccccc1	x	x	x	-5	x	x	x	x	x
CCN(CC)c1ccc2cc(-c3nc4ccccc4n3C)c(=O)oc2c1	95*	17*	83*	-4	6	84*	12	89*	-7
O=C(Nc1ccc(F)c(F)c1)C1CCCN1S(=O)(=O)c1ccc(F)cc1 (stereo not drawn)	37*	2	74*	1	9	42*	-15	70*	0
COc1ccc(CCNC(=O)COc2ccc(-c3ccccc3)cc2)cc1OC	30	-3	75*	1	-16	38*	39*	82*	6
CNC(=O)C1CN(C(=O)c2cccc(S(=O)(=O)N3c4ccccc4CC3C)c2)c2ccccc2O1 (stereo not drawn)	36	x	40*	-2	-13	20	-8	59*	-5
SMILES	OX1R antag-1	GPR7 antagonist	OX1R antag-2	GalR3 antagonist	CHO parental Ca	OX1R Fluo8 conf	CHO Ca triplic	OX1R HTRF conf	CHO-K1 HTRF cnt
COc1cccc(CN(Cc2ccco2)S(=O)(=O)c2ccc(S(=O)(=O)NCc3ccccc3)cc2)c1OC	70*	-10	60*	-5	-2	40*	-4	84*	-13
CCN(CC)c1ccc(/C=N\NC(N)=O)cc1	32	-11	17	3	9	1	2	x	x
CSc1cccc(NC(=O)C2CCCN(S(=O)(=O)c3ccc(F)cc3)C2)c1 (stereo not drawn)	53*	19*	84*	2	-4	55*	-1	79*	2
COc1cccc(NC(=O)[C@@H]2CCCN2S(=O)(=O)c2cccc3cccnc23)c1	47*	x	84*	-8	-15	50*	6	84*	1
COc1ccc(S(=O)(=O)N2CCCC2C(=O)Nc2nc3c(s2)CCCC3)cc1 (stereo not drawn)	45*	-11	95*	-1	-36	44*	-5	88*	2
O=C(CCCN1C(=O)/C(=C/c2cccs2)SC1=S)Nc1cccc(O)c1	45*	5	67*	-8	2	33*	7	59*	7
COC(=O)C1=C(C)N(Cc2ccc(C(F)(F)F)cc2)C(=NCc2ccccc2)NC1c1ccccc1 (stereo not drawn)	x	x	x	-6	x	x	x	x	x
O=C(NCC1COc2ccccc2O1)c1ccc(Cl)c(S(=O)(=O)N2CCOCC2)c1 (stereo not drawn)	13	x	14	-3	-27	x	x	x	x
O=C(COC(=O)c1ccc(Cl)c([N+](=O)[O-])c1)NC1CCCC1	-10	-5	17	-12	-8	x	x	x	x
CC(=O)N/N=C(\C)c1cccc(NC(=O)c2cccs2)c1	-9	-9	17	1	9	x	x	x	x
